Test results as given in ChEMBL document CHEMBL3621139, “NO-Donor Dihydroartemisinin Derivatives as Multitarget Agents for the Treatment of Cerebral Malaria” (J Med Chem, 2015).
Activity calls are given as the source filed them.

Key:
[1] = tested on: Plasmodium berghei; assay: Antiplasmodial activity against Plasmodium berghei ANKA infected in C57BL/6 mouse assessed as reduction in paresitemia at 1.4 umol, ip qd for 5 days measured after 24 hrs by giemsa staining based microscpic analysis; type: functional
How it was run: (§1)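 C57BL/6 mice infected with P. berghei ANKA and treated from day 5 of infection at 5–15% parasitemia, before neurological signs. Dosing 1.4 μmol ip once daily for 5 days; parasitemia checked every 24 h. Value given as % of pre-treatment parasitemia (set as 100%), read 24 h after the first dose or 24 h after the fifth.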

[2] = tested on: Aorta; assay: Vasodilatory activity in Wistar rat endothelium-denuded thoracic aorta assessed as reduction in phenylephrine-induced contraction in presence 1 uM sGC inhibitor ODQ; type: functional, tissue-based
How it was run: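 Denuded aortic strips equilibrated 120 min, with ODQ 1 μM added to the bath 5 min before L-phenylephrine (1 μM) contraction. Cumulative vasodilator concentrations then added. EC50 is the mean ± SEM of at least three experiments, in a separate series.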

[3] = tested on: Aorta; assay: Vasodilatory activity in Wistar rat endothelium-denuded thoracic aorta assessed as reduction in phenylephrine-induced contraction; type: functional, tissue-based
How it was run: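 Endothelium-denuded aortic strips equilibrated 120 min, contracted with L-phenylephrine (1 μM), then given cumulative concentrations of vasodilator. EC50 is the mean ± SEM of at least three experiments.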

[4] = tested on: Plasmodium berghei; assay: Antiplasmodial activity against Plasmodium berghei ANKA infected in C57BL/6 mouse assessed as reduction in paresitemia at 1.4 umol, ip qd for 5 days measured after 5 days by giemsa staining based microscpic analysis; type: functional, organism-based; how it was run: as §1
[5] = tested on: Plasmodium berghei; assay: Antiplasmodial activity against Plasmodium berghei ANKA early trophozoite stage by parasite LDH assay; type: functional, organism-based
[6] = tested on: Plasmodium berghei; assay: Antimalarial activity against Plasmodium berghei ANKA infected in C57BL/6 mouse experimental cerebral model assessed as mouse survival rate at 57 mg/kg, ip qd for 5 days; type: functional
How it was run: (§2)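 P. berghei ANKA-infected mice left to develop clinical cerebral signs, then treated once hypothermic (rectal temperature 30–36 °C); parasitemia checked but not a treatment criterion. Read-out is survival, compared by log-rank test; 24 h survival also recorded. […] only the subgroup treated above 32 °C body temperature.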

[7] = tested on: Plasmodium berghei; assay: Antimalarial activity against Plasmodium berghei ANKA infected in C57BL/6 mouse experimental cerebral model with body temperature >32 deg C assessed as mouse survival rate at 57 mg/kg, ip qd for 5 days; type: functional; how it was run: as §2
[8] = tested on: Plasmodium berghei; assay: Antimalarial activity against Plasmodium berghei ANKA infected in C57BL/6 mouse experimental cerebral model assessed as mouse survival rate at 57 mg/kg, ip qd for 5 days measured after 24 hrs; type: functional; how it was run: as §2
[9] = tested on: Plasmodium berghei; assay: Antimalarial activity against Plasmodium berghei ANKA infected in C57BL/6 mouse experimental cerebral model assessed as mouse survival rate at 25 mg/kg, ip qd for 5 days measured after 24 hrs; type: functional; how it was run: as §2
[10] = tested on: Plasmodium berghei; assay: Antimalarial activity against Plasmodium berghei ANKA infected in C57BL/6 mouse experimental cerebral model assessed as mouse survival rate at 25 mg/kg, ip qd for 5 days; type: functional; how it was run: as §2
[11] = tested on: Plasmodium berghei; assay: Antimalarial activity against Plasmodium berghei ANKA infected in C57BL/6 mouse experimental cerebral model with body temperature >32 deg C assessed as mouse survival rate at 25 mg/kg, ip qd for 5 days; type: functional; how it was run: as §2

| Structure (SMILES) | inhibition (INH) [1] [%] | EC50 [2] [nM] | EC50 [3] [nM] | Activity [4] | IC50 [5] [nM] | Activity [6] [%] | Activity [3] | Activity [7] [%] | Activity [8] [%] | Activity [9] [%] | Activity [10] [%] | Activity [11] [%] |
| --- | --- | --- | --- | --- | --- | --- | --- | --- | --- | --- | --- | --- |
| C[C@H]1[C@@H](OCCN(C)Cc2no[n+]([O-])c2C#N)O[C@@H]2O[C@@]3(C)CC[C@H]4[C@H](C)CC[C@@H]1[C@@]24OO3 | 85 | 250 | 23 | Active | 18 |  |  |  |  |  |  |  |
| C[C@H]1[C@@H](OCCN(C)Cc2no[n+]([O-])c2S(=O)(=O)c2ccccc2)O[C@@H]2O[C@@]3(C)CC[C@H]4[C@H](C)CC[C@@H]1[C@@]24OO3 | 95 | 30000 | 410 | Active | 14 |  |  |  |  |  |  |  |
| C[C@H]1[C@H](OC(=O)CCC(=O)O)O[C@@H]2O[C@@]3(C)CC[C@H]4[C@H](C)CC[C@@H]1[C@@]24OO3 [SODIUM ARESUNATE] |  |  |  |  | 16 |  |  |  |  |  |  |  |
| C[C@H]1[C@@H](OCCN(C)Cc2no[n+]([O-])c2C(N)=O)O[C@@H]2O[C@@]3(C)CC[C@H]4[C@H](C)CC[C@@H]1[C@@]24OO3 | 95 | 12000 | 1400 | Active | 16 | 51.6 | Dose-dependent effect | 63.6 | 77 |  |  |  |
| C[C@H]1[C@@H](OC(=O)CCC(=O)OCO/N=[N+](\[O-])N2CCCC2)O[C@@H]2O[C@@]3(C)CC[C@H]4[C@H](C)CC[C@@H]1[C@@]24OO3 | 95 | 140 | 3.6 | Active | 15 |  |  |  |  |  |  |  |
| CO[C@H]1O[C@@H]2O[C@@]3(C)CC[C@H]4[C@H](C)CC[C@@H]([C@H]1C)[C@@]24OO3 [ARTEMETHER] |  |  |  |  | 3 |  |  |  |  | 48 | 27.5 | 33.3 |
